Here are results for eight compounds from ChEMBL document CHEMBL1145492, “Comparison of the phosphorylation of 4'-ethynyl 2',3'-dihydro-3'-deoxythymidine with that of other anti-human immunodeficiency virus thymidine analogs” (Antimicrob Agents Chemother, 2007).

The target of experiment [1] is T1, Thymidylate kinase (Homo sapiens) (UniProt P23919).
T1 sequence (whole entry): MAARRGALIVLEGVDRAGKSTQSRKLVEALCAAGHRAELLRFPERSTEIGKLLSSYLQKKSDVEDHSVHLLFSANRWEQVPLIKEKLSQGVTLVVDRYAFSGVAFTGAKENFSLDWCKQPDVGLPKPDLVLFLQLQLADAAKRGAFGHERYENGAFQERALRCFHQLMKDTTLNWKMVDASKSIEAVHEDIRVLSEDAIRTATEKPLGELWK
In words: Ratio of Kcat to Km of human recombinant TMPK relative to […]. The method in brief: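 Substrate ranges were TMP 6.25–100 μM and analog MPs 6.25–250 μM. Reactions were stopped at various times with TCA and neutralized with trioctylamine/trichlorotrifluoroethane. Km and kcat came from Lineweaver-Burk plots. Relative efficiency is kcat/Km with D4TMP as 100%. Mean ± SD of three experiments.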

Experiment [2] has as its system CCRF-CEM. Kind of experiment: Activity of 3-phosphoglycerate kinase from crude human CEM cell extract assessed as phosphorylation efficiency relative to 4-ethynyl D4TDP. Conditions: in the assay text read “relative to D4TDP” for “relative to 4-ethynyl D4TDP”. The method in brief:
(§1)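 CEM cell lysate (NP-40 lysis buffer, desalted on G-50) as enzyme source. Donors: 2 mM ATP for NDPK; 2 mM creatine phosphate for CK; 2 mM phosphoenolpyruvate for PK; for PGK, 1,3-bisphosphoglycerate made in situ by GAPDH. Activity in nmol/min/mg, normalized per unit (1 μmol ADP→ATP/min), then relative to D4TDP.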

In experiment [3] the test system is CCRF-CEM. Kind of experiment: Activity of nucleoside diphosphate kinase from crude human CEM cell extract. It counts as cell-free. In outline:
as §1

Experiment [4] addresses Nucleoside diphosphate kinase B (Homo sapiens) (UniProt P22392). Kind of experiment: Activity of human recombinant nm23H2 assessed as phosphorylation efficiency relative to 4-ethynyl D4TDP. As to conditions: in the assay text read “relative to D4TDP” for “relative to 4-ethynyl D4TDP”. In outline:
(§2)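 Recombinant human nm23-H1 and nm23-H2 (cloned from KB) and PGK (cloned from HepG2). Donor was 2 mM ATP for nm23; for PGK, 1,3-bisphosphoglycerate generated by GAPDH. Specific activity (nmol/min/mg) was normalized per unit (1 μmol ADP→ATP/min) and compared with D4TDP. Mean ± SD, n=3.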

For experiment [5] the target is unchanged. Kind of experiment: Activity of human recombinant nm23H2. The method in brief: as §2
Experiment [6] relates to CCRF-CEM. Kind of experiment: Activity of nucleoside diphosphate kinase from crude human CEM cell extract assessed as phosphorylation efficiency relative to D4TDP. It counts as cell-free. The method in brief: as §1
For experiment [7], the species on record is Homo sapiens. Kind of experiment: Activity of human recombinant 3-phosphoglycerate kinase assessed as phosphorylation efficiency relative to 4-ethynyl D4TDP. Conditions: in the assay text read “relative to D4TDP” for “relative to 4-ethynyl D4TDP”. In outline: as §2
In experiment [8] the target is Nucleoside diphosphate kinase B (Homo sapiens) (UniProt P22392). In words: Activity of human recombinant nm23H2 assessed as conversion of 1 umol of ADP to ATP per min. In outline:
as §2

The species entered for experiment [9] is Homo sapiens. In words: Activity of human recombinant 3-phosphoglycerate kinase. The method in brief:
as §2

For experiment [10], the species on record is Homo sapiens. In words: Activity of human recombinant 3-phosphoglycerate kinase assessed as conversion of 1 umol of ADP to ATP per min. The method in brief: as §2
Experiment [11] relates to CCRF-CEM. In words: Activity of 3-phosphoglycerate kinase from crude human CEM cell extract. The class given is cell-free. The method in brief: as §1
Experiment [12] addresses Nucleoside diphosphate kinase A (Homo sapiens) (UniProt P15531). In words: Activity of human recombinant nm23H1. The method in brief: as §2
For experiment [13], the system named is CCRF-CEM. Kind of experiment: Activity of 3-phosphoglycerate kinase from crude human CEM cell extract assessed as conversion of 1 umol of ADP to ATP per min. It counts as cell-free. The method in brief:
as §1

Experiment [14] addresses Nucleoside diphosphate kinase A (Homo sapiens) (UniProt P15531). In words: Activity of human recombinant nm23H1 assessed as phosphorylation efficiency relative to 4-ethynyl D4TDP. As to conditions: in the assay text read “relative to D4TDP” for “relative to 4-ethynyl D4TDP”. The method in brief:
as §2

For experiment [15], the system named is CCRF-CEM. Kind of experiment: Activity of nucleoside diphosphate kinase from crude human CEM cell extract assessed as conversion of 1 umol of ADP to ATP per min. The class given is cell-free. In outline:
as §1

Experiment [16] has as its target Nucleoside diphosphate kinase A (Homo sapiens) (UniProt P15531). In words: Activity of human recombinant nm23H1 assessed as conversion of 1 umol of ADP to ATP per min. In outline: as §2
Experiment [17] deals with CCRF-CEM. In words: Activity of 3-phosphoglycerate kinase from crude human CEM cell extract assessed as phosphorylation efficiency relative to D4TDP.
Experiment [18] has as its target T1, Thymidylate kinase (Homo sapiens). Kind of experiment: Ratio of Kcat to Km of human recombinant TMPK relative to D4TMP.
Experiment [19] relates to CCRF-CEM. In words: Activity of pyruvate kinase from crude human CEM cell extract. The class given is cell-free. In outline:
as §1

For experiment [20], the system named is CCRF-CEM. In words: Activity of pyruvate kinase from crude human CEM cell extract assessed as conversion of 1 umol of ADP to ATP per min. It counts as cell-free. The method in brief:
as §1

Experiment [21] has as its system CCRF-CEM. In words: Activity of creatine kinase from crude human CEM cell extract. It counts as cell-free. In outline:
as §1

Experiment [22] concerns the target T1, Thymidylate kinase (Homo sapiens). Kind of experiment: Activity of TMPK in human CEM cells assessed as level of triphosphate metabolites per 10^6 cells at 2 uM after 12 hrs. The class given is cell-based. Conditions: CCRF-CEM. In outline:
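CEM cells at 10^6/ml in RPMI/10% FBS were exposed to 2 μM radiolabeled nucleoside (75 mCi/mmol) for 12 h. Cells were washed in cold PBS with 20 μM dipyridamole and extracted with 15% TCA on ice for 15 min. Extracts were neutralized with trioctylamine/trichlorotrifluoroethane (45:55). MP, DP and TP were resolved by HPLC, and radioactivity was converted to pmol/10^6 cells. Two independent experiments.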

Sequence of Nucleoside diphosphate kinase A (Homo sapiens) (P15531 whole entry): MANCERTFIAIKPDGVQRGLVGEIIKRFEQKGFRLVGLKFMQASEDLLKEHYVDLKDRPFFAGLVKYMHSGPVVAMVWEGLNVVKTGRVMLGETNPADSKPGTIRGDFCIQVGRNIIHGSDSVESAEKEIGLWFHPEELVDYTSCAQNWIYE
Sequence of Nucleoside diphosphate kinase B (Homo sapiens) (P22392 whole entry): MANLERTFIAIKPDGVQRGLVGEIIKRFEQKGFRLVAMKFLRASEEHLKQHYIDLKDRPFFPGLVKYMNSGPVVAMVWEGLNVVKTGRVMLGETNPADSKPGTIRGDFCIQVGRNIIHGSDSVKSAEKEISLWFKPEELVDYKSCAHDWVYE

As for `C#C[C@@]1(COP(=O)(O)O)C=C[C@H](n2cc(C)c(=O)[nH]c2=O)O1`, the Activity in experiment [1] stood at 8.8%.

Consider `Cc1cn([C@@H]2C[C@H](N=[N+]=[N-])[C@@H](COP(=O)(O)OP(=O)(O)O)O2)c(=O)[nH]c1=O`, for which the Activity turned out to be 6.2% in experiment [2]; 0.018 nmol/min/mg in experiment [3]; 7.6% in experiment [4]; 131 nmol/min/mg in experiment [5]; 1.7% in experiment [6]; 135% in [7]. Further, the Activity in experiment [8] stood at 0.1 nmol; in experiment [9], 14 nmol/min/mg; in experiment [10], 0.005 nmol; in experiment [11], 0.26 nmol/min/mg; in experiment [12], 107 nmol/min/mg; in experiment [13] it was 0.025 nmol. The Activity in experiment [14] stood at 7.2%; in [15], 0.007 nmol; in experiment [16], 0.08 nmol.

In the case of `Cc1cn([C@H]2C[C@H](O)[C@@H](COP(=O)(O)OP(=O)(O)O)O2)c(=O)[nH]c1=O`, the Activity came out at 490% in experiment [17]; 2700 nmol/min/mg in [3]; 83000% in experiment [4]; 1.4e+06 nmol/min/mg in experiment [5]; 260000% in [6]; 1300% in experiment [7]. The Activity came out at 1000 nmol in [8]; 137 nmol/min/mg in experiment [9]; 0.049 nmol in experiment [10]; 21 nmol/min/mg in experiment [11]; 1.3e+06 nmol/min/mg in experiment [12]; 2 nmol in [13]. For the same compound, the Activity in experiment [14] turned out to be 89000%; in experiment [15] it was 1100 nmol; in experiment [16], 1000 nmol.

For `Cc1cn([C@H]2C[C@H](O)[C@@H](COP(=O)(O)O)O2)c(=O)[nH]c1=O`, the Activity in experiment [18] came out at 5600%.

Turning to `Cc1cn([C@H]2C=C[C@@H](COP(=O)(O)OP(=O)(O)O)O2)c(=O)[nH]c1=O`, the Activity in [19] is 0.35 nmol/min/mg; in experiment [3], 1.1 nmol/min/mg; in experiment [20] it was 99 nmol; in [5] it was 1700 nmol/min/mg; in experiment [8], 1.2 nmol; in [9] it was 10 nmol/min/mg. Further, the Activity in [10] is 0.0037 nmol; in experiment [11], 4.2 nmol/min/mg; in experiment [12], 1500 nmol/min/mg; in [13] it was 0.4 nmol; in experiment [15] it was 0.42 nmol; in experiment [16] it was 1.2 nmol.

Take `Cc1cn([C@H]2C[C@H](N=[N+]=[N-])[C@@H](COP(=O)(O)O)O2)c(=O)[nH]c1=O`: the Activity in experiment [18] worked out at 59%.

`Nc1ncnc2c1ncn2[C@@H]1O[C@H](COP(=O)(O)OP(=O)(O)O)[C@@H](O)[C@H]1O`: the Activity in experiment [19] turned out to be 3.6 nmol/min/mg; in experiment [3], 2500 nmol/min/mg; in [11], 10600 nmol/min/mg; in experiment [21], 2.5 nmol/min/mg.

For the compound `Cc1cn([C@H]2C[C@H](N=[N+]=[N-])[C@@H](CO)O2)c(=O)[nH]c1=O`, the Activity in experiment [22] is 0.27 pmol.
